Compound activity as filed in PubChem BioAssay.
Sampled rows, rich in hits. Any-hit rate of the full collection: about 2.1%.
RanGTP-Impb inh = inhibitors of RanGTP-importin-beta interaction, primary screen, biochemical, FRET, CFP-Ran, YFP-importin-beta, homogeneous; 300,000 compounds, 1.1% hits; cell-free CFP-Ran/YFP-importin-beta FRET ratio; inhibition, % (concentration not given with the values); Ran GTPase (GTP-bound) - importin-beta complex;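 active = more than half of the replicate wells show a fall in the fluorescence ratio signal beyond about 16%, limit read from the data, passing the limit was not always enough; inconclusive = exactly half of the replicate wells pass the set limit; inactive = fewer than half of replicates pass the limit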;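 note: 0% = DMSO wells and 100% = Ran loaded with GDP instead of GTP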
Runt-CBFb FRET = inhibitors of RUNX1 Runt–CBFb binding, primary screen, biochemical, FRET, Cerulean-Runt, Venus-CBFb, uHTS; inhibition, % at 20 µM; 220,000 compounds, 0.46% hits; Cerulean-Runt/Venus-CBFb FRET ratio 530/480, 1 h;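 active = inhibition over about 50% at 20 µM in the single-dose screen, limit read from the data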;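 note: 0% = DMSO wells and 100% = excess unlabeled CBFb competitor control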
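Buffer or medium: Tris pH 7.5 buffer with BSA. Assay system: Cerulean-labeled Runt domain protein. Amount: each fluorescent fusion protein 100 nM. Read-out basis: loss of energy transfer signal. Incubation: 1 h compound exposure, room temperature. Probe or stimulus: Venus-CBFb binding partner, 100 nM. Detection: FRET, excitation 422 nm, emission at 530 and 480 nm.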
Runt-SMMHC FRET = inhibitors of RUNX1 Runt–CBFb-SMMHC binding, primary screen, biochemical, FRET, Cerulean-Runt, Venus-CBFb-SMMHC, uHTS; Runt-related transcription factor 1 (Homo sapiens) + Core-binding factor subunit beta …; Cerulean-Runt/Venus-CBFb-SMMHC FRET ratio 530/480, 1 h; inhibition, % at 20 µM; 220,000 compounds, 0.74% hits; AID 1434, 2008;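 active = mean inhibition across duplicate retests at 20 µM reaching about 50%, limit read from the data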;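 note: 0% = DMSO wells and 100% = wells with excess untagged CBFb-SMMHC; inhibitors lower the FRET ratio by blocking Runt binding to CBFb-SMMHC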
Pemphigus Ab inh = inhibitors of pemphigus antibody binding to DSG3, primary screen, biochemical, bead-based, flow cytometry, scFv-GFP; AID 588358, 2011; 310,000 compounds, 0.48% hits; binding (percent of control), % at 10 µM; DSG3-coupled beads, scFv-anti-DSG3-GFP binding; stronger effect = lower value; Desmoglein-3 (Homo sapiens), P32926;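 active = binding more than 3 SD below its plate's average and above zero; inconclusive = below that plate limit but binding exactly zero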
pCIP destab = p/CIP-EGFP fusion destabilizers, primary screen, fluorescence, F442A cells; Q05BA5; 16 h; decrease of EGFP signal, % at 10 µM; 290,000 compounds, 0.01% hits;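 active = EGFP signal decrease of at least 30% at 10 µM or well 3 SD below plate mean, unless failing retest; inactive = the rest, including hits failing retest or dose response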
Hck Nef HTS = inhibitors of Nef-activated human Hck kinase, primary screen, biochemical, Z-Lyte FRET, 384-well, Hck-YEEI. Tyrosine-protein kinase HCK (Homo sapiens), P08631. Recombinant Hck-YEEI plus Nef, Z-Lyte FRET kinase assay. inhibition, % at 20 µM. 220,000 compounds, 0.68% hits. AID 463187, 2010;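 active = Hck-Nef kinase inhibition above about 50%, limit read from the data; inactive = inhibition below that limit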;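 note: 0% = DMSO with Hck plus Nef and 100% = Hck alone without Nef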
Target sequence (P08631 whole entry, looked up): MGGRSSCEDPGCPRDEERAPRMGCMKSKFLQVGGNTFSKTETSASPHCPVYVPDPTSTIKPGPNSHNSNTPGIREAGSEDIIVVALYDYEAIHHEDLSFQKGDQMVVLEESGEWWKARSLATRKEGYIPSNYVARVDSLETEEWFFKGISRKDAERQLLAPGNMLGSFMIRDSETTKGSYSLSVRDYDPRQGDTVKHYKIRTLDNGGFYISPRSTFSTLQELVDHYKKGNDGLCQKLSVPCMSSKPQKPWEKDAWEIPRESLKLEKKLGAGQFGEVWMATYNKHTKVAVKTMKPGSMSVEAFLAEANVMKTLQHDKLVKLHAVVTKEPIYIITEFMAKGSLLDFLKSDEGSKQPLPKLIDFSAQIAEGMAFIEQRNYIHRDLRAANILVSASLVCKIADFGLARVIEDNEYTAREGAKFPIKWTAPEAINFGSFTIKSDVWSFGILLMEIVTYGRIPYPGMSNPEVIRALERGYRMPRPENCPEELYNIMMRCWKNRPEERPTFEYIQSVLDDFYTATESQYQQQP
Hck-Nef confirm = retest of Hck:Nef kinase inhibitor hits, confirmation, biochemical, Z-Lyte FRET, 384-well, p-Tyr peptide counterscreen | Recombinant Hck-YEEI:Nef, Z-Lyte FRET kinase assay | 1,300 compounds, 28% hits | calls only at 10 µM | shares compounds with Hck Nef HTS;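 active = average inhibition of at least 50%, with Z-scores no higher than 3 in both the phospho-tyrosine peptide and fluorescence counterscreens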
Starred values were filed as active, the others as inactive; i = inactive; ? = inconclusive; . = no result shown; + = active, no number; ! = not confirmed by another sample.

SMILES	RanGTP-Impb inh	Runt-CBFb FRET	Runt-SMMHC FRET	Pemphigus Ab inh	pCIP destab	Hck Nef HTS	others
CCN(C[C@H]1N[C@@](C)(C(=O)OC)[C@H]2C(=O)N(Cc3ccccc3)C(=O)[C@@H]12)C(=O)c1ccc(C)cc1	.	.	.	95	.	.
COc1cccc(/C=N/Nc2ncnc3c2[nH]c2ccc(C)cc23)c1OC	7	-12	-7	107	6	66*	Hck-Nef confirm=i
Cc1ccc(S(=O)(=O)NC23CC4CC(CC(C4)C2)C3)cc1	.	.	.	103	.	.
Cc1noc(C(=O)NCC2CCCO2)c1Cl (configuration not stated)	23*	.	.	97	7	.
COc1ccc(NC(=O)CN(C)CC(=O)NCC(=O)Nc2ccc(F)cc2)cc1	2	.	.	99	.	.
COc1cccc2[nH]c(C(=O)NN)c(N)c12	8	6	2	103	0	5
O=C(Nc1cccc(/C=C/c2nc3ccccc3c(=O)[nH]2)c1)c1ccccc1Cl	3	-1	-5	80	1	23
CC1CCCN(c2nc3ccccc3nc2C(C#N)S(=O)(=O)c2ccccc2)C1 (configuration not stated)	-3	-14	-47	103	-18	0
CCCOc1ccc(C(=O)Nc2ccc(N3CCN(C(=O)c4ccco4)CC3)cc2)cc1	-3	.	.	95	-8	.
COc1cccc(C(=O)Nc2sc3c(c2C#N)CCN(C(C)=O)C3)c1	.	21	51*	102	-14	26
O=C1SC(SCc2ccccc2Cl)=N/C1=C\c1ccc(C(=O)O)cc1	-2	3	1	101	9	63*	Hck-Nef confirm=i
O=C(/C=C/c1cccc(Cl)c1)NCc1cccs1	2	-1	-4	100	-3	0
CC1(C)C[C@@H]1C(=O)N/C(=C\CCCCSC[C@H](N)C(=O)O)C(=O)O	.	.	.	125	.	.
CCCc1cc(-c2[nH]ncc2-c2ccc3c(c2)OCCCO3)c(O)cc1O	-1	2	-4	102	-12	74*	Hck-Nef confirm=+
Cn1c(NC(=O)c2cc(-c3ccc4c(c3)OCO4)nc3ccccc23)cc(=O)n(C)c1=O	-2	62*	5	105	-13	0
CCNC(=O)c1c(NC(=O)c2cc(-c3cc(C)ccc3O)n[nH]2)sc2c1CCCC2	6	-24	-24	88	7	100*	Hck-Nef confirm=i
CCCCn1c(N)c(N(CCOC)C(=O)c2c(CC)noc2C)c(=O)[nH]c1=O	.	.	.	112	.	.
Cc1nc2ccc(NC(=O)c3cc(S(=O)(=O)N(C)c4ccccc4)ccc3Cl)cc2s1	0	-5	-7	94	-10	52*	Hck-Nef confirm=+
CC1CCN(S(=O)(=O)N2CCN(C(=O)c3ccc4c(c3)OCO4)CC2)CC1	?	.	.	.	-8	.
COc1ccc(/C=C2\SC(=N)N(c3ccc(F)cc3)C2=O)cc1OC	3	-1	-7	99	-4	63*	Hck-Nef confirm=+
O=c1cc(N2CCC3(CC2)OCCO3)[nH]c(=O)n1C1CCCCC1	2	1	4	114	-24	2
Cc1ccccc1Oc1nc2c(C)cccn2c(=O)c1/C=C(\C#N)C(=O)Nc1c(C)n(C)n(-c2ccccc2)c1=O	2	16	49	98	8	9
O=C(COc1ccc(/C=N/NC(=O)c2cc3ccccc3o2)cc1Cl)Nc1ccccc1	-3	-1	0	94	3	86*	Hck-Nef confirm=+
COc1ccc(-c2nnc(SCC(=O)Nc3sc4c(c3C#N)CCCC4)n2-c2ccccc2)cc1	6	1	-5	93	-6	96*	Hck-Nef confirm=+
CN(C)CCCn1c(N)c(S(=O)(=O)c2ccccc2)c2nc3ccccc3nc21	1	8	15	110	7	85*
SMILES	RanGTP-Impb inh	Runt-CBFb FRET	Runt-SMMHC FRET	Pemphigus Ab inh	pCIP destab	Hck Nef HTS	others
COc1cccc(CC2(CO)CCCN(S(=O)(=O)N(C)C)C2)c1 (configuration not stated)	0	2	-2	99	-12	16
O=c1[nH]c(CSc2ncnc3sc(-c4ccccc4)cc23)nc2ccccc12	1	4	-21	98	3	54*	Hck-Nef confirm=i
Cc1ccc(S(=O)(=O)N2CCOCC2)cc1C(=O)N1C(=O)c2cccc(N)c2C1=O	1	-34	-77	106	-6	2
Cc1cccc(Cc2nnc(CCC(=O)N(C)Cc3ccncc3C)o2)c1	?	-3	-11	97	-11	84*	Hck-Nef confirm=i
O=C(CN(Cc1ccccc1)S(=O)(=O)c1ccc2c(c1)OCCO2)Nc1ccc2c(c1)OCCO2	-3	2	18	99	-19	0
Cc1cccc(NC(=O)NCc2ccc3[nH]c(C)cc3c2)c1	0	-7	-2	93	8	10
O=C(CSc1nc2c([nH]c3ccccc32)c(=O)n1-c1cccc(Cl)c1)N1CCOCC1	?	.	-1	92	2	53*
Cc1[nH]n(-c2ccccc2)c(=O)c1N=Nc1cccc(S(=O)(=O)N2CCOCC2)c1	2	-6	-4	64*	-21	1
COc1cccc(CNC(=O)CN2c3cccc4cccc(c34)S2(=O)=O)c1	2	.	.	96	.	.
O=C(NCc1ccccn1)c1cc2c(ccc3ccccc32)oc1=O	37*	104*	.	106	7	-12
Cc1ccc2scc(CN3CCCC3)c2c1	4	.	.	106	.	.
CCC(=O)c1c[nH]c(C(=O)NCCCN2CCOCC2)c1	9	0	5	95	-1	4
O=c1c(C(c2ccccc2)c2c(O)sc3ccccc3c2=O)c(O)sc2ccccc12	19*	-3	-9	94	-11	68*	Hck-Nef confirm=+
O=C1N/C(=N\N=C\c2ccc3ncccc3c2)SC1Cc1ccc(SC(F)F)cc1 (configuration not stated)	.	-10	-2	94	-1	85*	Hck-Nef confirm=+
Nc1c(-c2cccs2)cnn1-c1nc(-c2ccc(F)cc2)cs1	-3	-2	-11	-16*	6	0
CCc1cccc(CC)c1NC(=S)N(CCN(C)C)C(C)c1cccnc1 (configuration not stated)	0	-2	0	111	0	7
CC(=O)NS(=O)(=O)c1ccc(N)cc1	1	0	1	25*!	-4	2
